# Screening results deposited in PubChem BioAssay by several laboratories.
# The list is not random: actives were taken first. Their share in the collection is about 2.2%.
# Granule exo inh: LAMP-1 surface exposure blockers, TALL-104 cells – cell-based, flow cytometry, MLPCN library, primary screen | TALL-104 LAMP-1 surface exposure; cells stimulated with thapsigargin and PMA | inhibition, % at 10 µM | hit rate 0.66% among 360,000 | AID 651702, 2012;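 active = inhibition above about 55%, limit read from the data; inconclusive = no clear call, values can overlap the other calls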
# PfGluPho inh: PfG6PD enzyme inhibitors, primary screen, biochemical, fluorescence intensity, uHTS | glucose-6-phosphate dehydrogenase-6-phosphogluconolactonase (Plasmodium falciparum 3D7) | PfGluPho enzyme, NADPH resazurin-diaphorase fluorescence | inhibition, % at 20 µM | hit rate 0.78% among 350,000 | AID 504690, 2011;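 active = inhibition reaching at least a set limit at 20 µM in the primary screen, cut at about 59% in these data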;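 also: 0% = DMSO wells with substrate and 100% = DMSO wells lacking glucose-6-phosphate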
# ABHD5 PLIN5 PPI: ABHD5-PLIN5 interaction inhibitors, primary screen, cell lysate, split luciferase complementation, luminescence; Perilipin-5 (Homo sapiens) + 1-acylglycerol-3-phosphate O-acyltransferase ABHD5 (Homo …; Split G. princeps luciferase complementation, 4 h; inhibition, % at 4 µM; hit rate 0.78% among 360,000; AID 602281, 2012;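 active = inhibition above the mean inhibition across every tested compound plus 3 SD, cut at about 22% in these data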;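 also: 0% = DMSO only wells and the 100% control is not disclosed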
# Target sequence (Q00G26 whole entry, looked up): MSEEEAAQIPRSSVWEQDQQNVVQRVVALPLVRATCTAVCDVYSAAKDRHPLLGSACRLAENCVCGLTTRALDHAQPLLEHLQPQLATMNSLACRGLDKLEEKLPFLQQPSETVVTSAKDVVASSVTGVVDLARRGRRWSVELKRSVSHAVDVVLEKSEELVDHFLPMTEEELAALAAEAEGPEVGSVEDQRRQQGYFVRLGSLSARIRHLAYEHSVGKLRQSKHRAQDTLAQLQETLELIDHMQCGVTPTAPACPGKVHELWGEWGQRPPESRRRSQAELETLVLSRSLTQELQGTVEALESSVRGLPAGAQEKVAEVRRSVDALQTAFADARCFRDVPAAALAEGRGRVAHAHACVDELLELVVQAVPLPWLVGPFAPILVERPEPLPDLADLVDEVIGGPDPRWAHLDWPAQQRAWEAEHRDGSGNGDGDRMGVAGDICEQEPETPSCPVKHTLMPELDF
# Target sequence (Q8WTS1 whole entry, looked up): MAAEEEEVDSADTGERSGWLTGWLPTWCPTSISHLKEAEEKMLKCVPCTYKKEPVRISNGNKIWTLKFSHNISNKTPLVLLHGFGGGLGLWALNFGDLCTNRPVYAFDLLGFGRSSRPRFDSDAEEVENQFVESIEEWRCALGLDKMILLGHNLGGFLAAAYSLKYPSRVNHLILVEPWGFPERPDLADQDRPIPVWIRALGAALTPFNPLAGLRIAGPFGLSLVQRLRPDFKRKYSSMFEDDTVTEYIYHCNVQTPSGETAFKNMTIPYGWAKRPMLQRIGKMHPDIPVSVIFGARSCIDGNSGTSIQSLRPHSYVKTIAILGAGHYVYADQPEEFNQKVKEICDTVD
# HKDC1 inh: HKDC1 hexokinase inhibitors, primary screen, biochemical, fluorescence, uHTS. Q2TB90. recombinant HKDC1, G6PDH/diaphorase resazurin coupled fluorescence. inhibition, % at 20 µM. hit rate 0.16% among 340,000. AID 493160, 2011;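 active = inhibition above about 35% when tested at 20 µM, limit read from the data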;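 also: plate controls were DMSO wells with enzyme for no effect and DMSO wells lacking enzyme for full effect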
#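 Material: recombinant HKDC1 hexokinase; Amount: HKDC1 at 5 µg/mL; Medium: Tris pH 8.0 buffer with MgCl2, Tween-20, BSA, BME; Schedule: 90 min reaction incubation at room temperature, dark; Technique: coupled resazurin fluorescence, excitation 525 nm, emission 613 nm.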
# ABHD5 PLIN5 conf: ABHD5-PLIN5 interaction inhibitors, confirmation, biochemical, luminescence. hit rate 67% among 2,200. AID 651612, 2012. inhibition, % at 4 µM. shares compounds with ABHD5 PLIN5 PPI; in the data active = inhibition above about 23%;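 also: 0% = DMSO vehicle wells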
# HNF4 split-luc: HNF4 dimerization inhibitors, counter-screen for ABHD5-PLIN5 interaction inhibitor project, biochemical, split-luciferase complementation, luminescence. shares compounds with ABHD5 PLIN5 PPI. inhibition, % at 4 µM. hit rate 77% among 2,200;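 active = mean inhibition across replicate wells exceeding the computed hit threshold, cut at about 13% in these data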;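 also: light from luciferase halves that rejoin when HNF4 fusion proteins dimerize; 0% = DMSO only wells and the 100% control is not given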
# * marks the source's active call; other numbers are inactive results; ? = inconclusive; . = not tested or not shown.
SMILES,Granule exo inh,PfGluPho inh,ABHD5 PLIN5 PPI,HKDC1 inh,ABHD5 PLIN5 conf,HNF4 split-luc
CCOC(=O)c1c(C)[nH]c(C)c1C(=O)COC(=O)c1cc2ccccc2cc1OC,2,52,-1,-3,.,.
COC(=O)N1CCc2c(sc(NC(=O)C3COc4ccccc4O3)c2C(N)=O)C1 (stereo not given),-16,57,40*,0,1,8
COc1ccc(NC(=O)c2c(C)nn(Cc3ccccc3)c2Cl)cc1S(=O)(=O)N1CCOCC1,8,1,3,-13,.,.
CCNC(=O)NC(=O)C(C)OC(=O)c1cccn1C (stereo not given),-1,-4,-5,-10,.,.
COc1ccc(-n2nnnc2S(=O)(=O)Cc2ccc(C(=O)O)cc2)cc1,1,1,54*,1,79*,81*
Cc1nc(CCNC(=O)C2CCC(=O)N(Cc3ccc(Cl)cc3)C2)sc1C (stereo not given),-1,-20,-1,7,.,.
CC(O)/C=C/c1ccc2ccccc2n1 (stereo not given),10,5,24*,-6,23*,26*
CC1=CC(=O)N(c2ccn(C)n2)C1=O,-3,-13,25*,-1,36*,39*
Oc1ccc(C=Nc2ccc(N3CCOCC3)cc2)c(O)c1,-3,38,-11,9,.,.
O=C(C=Cc1cccs1)c1ccc(Cl)s1,-2,14,24*,9,60*,40*
COc1ccc(/C=C2\CC/C(=C\c3ccc(OC)c(OC)c3)C2=O)cc1OC,1,3,31*,12,58*,44*
Cc1ccc2[nH]c3c(N4CCN(Cc5ccccc5)CC4)ncnc3c2c1,6,9,5,2,.,.
CCN(C(=O)CSc1nc2n[nH]c(C)c2c(=N)n1-c1ccc(Cl)c(C)c1)c1cccc(C)c1,30,8,-4,1,.,.
COc1ccccc1-c1cc(C(F)(F)F)nc(S(=O)(=O)CCCC(=O)Nc2cccnc2Cl)n1,28,-1,32*,6,51*,69*
CCOC(=O)c1c(-c2ccc(C)o2)csc1NC(=O)CSc1nnc(C)s1,96*,47,33*,16,7,37*
COc1cc(/C=C2\COC/C(=C\c3ccc(O)c(OC)c3)C2=O)ccc1O,64*,14,54*,22,90*,84*
O=C(NC1CCCCC1)c1ccc2snnc2c1,-14,4,0,-4,.,.
COc1nc(Nc2cccc(F)c2)nc(OC)n1,-8,-11,0,-3,.,.
N#CCCN(C(=S)Nc1ccc(S(=O)(=O)N2CCOCC2)cc1)c1ccccc1F,0,-4,-21,-3,.,.
CC(C)(C)C(=O)Nc1cccc(-c2ncon2)c1,-4,-5,-6,0,.,.
CN1C(=S)N(c2cccnc2)C(=O)/C1=C\c1ccc(C(C)(C)C)cc1,22,52,38*,26,65*,55*
COCCCn1c(=O)c2sccc2n2c(CCCC(=O)N(C)Cc3ccco3)nnc12,-4,-7,-3,-3,.,.
CC1(C)C2(C#N)C(=O)NC(=O)C12C#N (stereo not given),11,-2,-8,-8,.,.
Cc1ccc(S(=O)(=O)N2CCN(C(=O)COC(=O)COc3ccc(Cl)cc3)CC2)c(C)c1,-5,-5,4,-6,.,.
Cc1ccccc1CS(=O)(=O)c1ncc(Cl)c(C(=O)Nc2ccc(F)cc2)n1,44,19,77*,4,89*,90*
SMILES,Granule exo inh,PfGluPho inh,ABHD5 PLIN5 PPI,HKDC1 inh,ABHD5 PLIN5 conf,HNF4 split-luc
COc1ccc(NC(=O)C(c2ccncc2)n2c(=O)c(-c3ccco3)nc3ccccc32)cc1 (stereo not given),9,.,12,.,.,.
Cn1c(=O)c(=O)n(C)c2cc([N+](=O)[O-])c([N+](=O)[O-])cc21,1,28,100*,9,2,4
C#CCOCCOCCOCCNc1nc(N2CCN(C(=O)CCCCCCCCCCNC(=O)[C@H](CCC(=O)O)n3cc(CCCCCN)nn3)CC2)nc(N2CCN(C(=O)CCCCCCCCCCNC(=O)[C@@H]([C@H](C)O)n3cc(C)nn3)CC2)n1,-5,0,27*,-1,7,1
COc1ccc(N2CCN(C3CCCN(C(=O)C4=C(C)OCCO4)C3)CC2)cc1 (stereo not given),0,16,1,-2,.,.
COc1ccc(CCNC(=O)c2ccc(NS(=O)(=O)c3ccc4[nH]c(=O)[nH]c4c3)cc2)cc1,8,-16,8,-2,.,.
COc1cccc(/C=N/NC(=O)Cn2cnc3c2c(=O)n(C)c(=O)n3C)c1,-2,-2,-2,-8,.,.
COc1ccc(NC(=O)c2ccc(-c3ccc([N+](=O)[O-])cc3)o2)cc1OC,-2,29,-4,5,.,.
COc1ccc(C(CC(=O)c2ccc(C)cc2)Sc2ccccc2N)cc1 (stereo not given),1,30,-4,.,.,.
CC(=O)C(=Cc1ccc(-c2ccccc2)cc1)C(=O)c1ccccc1,34,.,95*,.,98*,96*
COc1ccc(-c2sc3ccccc3c2-c2ccc(OCCN(C)C)cc2)cc1,2,12,40*,1,21,8
CN(C)/N=C/C=C1\CCC/C(=C/c2cccs2)C1=O,9,-1,30*,22,25*,29*
COc1ccc(C(CNC(=O)CSc2ccc(Br)cc2C)N2CCOCC2)cc1 (stereo not given),-3,-2,5,-5,.,.
C=CCOc1cccc(/C=C\c2nc(O)c([N+](=O)[O-])c(=O)[nH]2)c1,-9,0,46*,10,79*,69*
CCOc1ccc(N2C(=O)c3cccnc3C2Nc2ccc(Cl)cc2)cc1 (stereo not given),-3,5,8,-5,.,.
CCc1ccc(/C(C)=N/NC(=O)CNC(=O)/C=C/c2ccco2)cc1,-2,33,12,24,.,.
COc1ccc(C(=O)/C=C/c2ccccc2)c(OC)c1,-1,19,26*,5,42*,28*
COC(=O)c1c(NC(=O)CN2C(=O)c3ccccc3C2=O)sc(Cc2ccc3c(c2)OCO3)c1C,-1,18,-9,-10,.,.
CSc1cccc(NC(=S)N(CCCN2CCCC2)Cc2cccs2)c1,1,8,4,-2,.,.
